Reference: ChEMBL document CHEMBL1140543, “Biphenyls as potent vitronectin receptor antagonists. Part 3: Squaric acid amides” (Bioorg Med Chem Lett, 2007)

Tests used:
[1] = target: T1, Integrin alpha-V/beta-3 (Homo sapiens, UniProt P05106+P06756); assay: Binding affinity to integrin alpha-v-beta-3 receptor; type: protein-complex assay
Target sequence in this assay (P05106 27-788 limits assumed): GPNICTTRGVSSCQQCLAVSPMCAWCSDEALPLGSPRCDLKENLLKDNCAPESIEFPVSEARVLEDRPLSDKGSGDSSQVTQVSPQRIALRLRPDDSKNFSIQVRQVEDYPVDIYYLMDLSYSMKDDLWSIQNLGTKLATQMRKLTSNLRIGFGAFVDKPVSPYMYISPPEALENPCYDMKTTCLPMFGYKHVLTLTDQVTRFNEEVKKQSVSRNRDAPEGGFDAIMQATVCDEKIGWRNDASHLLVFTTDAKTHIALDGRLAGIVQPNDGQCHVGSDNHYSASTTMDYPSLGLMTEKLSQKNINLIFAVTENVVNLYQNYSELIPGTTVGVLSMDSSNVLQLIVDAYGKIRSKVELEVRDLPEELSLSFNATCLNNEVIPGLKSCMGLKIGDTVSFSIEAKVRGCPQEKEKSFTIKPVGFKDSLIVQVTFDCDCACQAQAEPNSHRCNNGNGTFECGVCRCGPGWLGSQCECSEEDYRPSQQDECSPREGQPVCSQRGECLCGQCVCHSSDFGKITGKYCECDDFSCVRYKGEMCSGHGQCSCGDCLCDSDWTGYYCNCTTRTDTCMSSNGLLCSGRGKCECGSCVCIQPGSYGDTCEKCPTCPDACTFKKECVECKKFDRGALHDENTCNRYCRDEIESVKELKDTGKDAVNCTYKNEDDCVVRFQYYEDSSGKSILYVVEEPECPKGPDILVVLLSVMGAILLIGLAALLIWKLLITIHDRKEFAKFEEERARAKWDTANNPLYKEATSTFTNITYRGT
Target sequence in this assay (P06756 31-889 limits assumed): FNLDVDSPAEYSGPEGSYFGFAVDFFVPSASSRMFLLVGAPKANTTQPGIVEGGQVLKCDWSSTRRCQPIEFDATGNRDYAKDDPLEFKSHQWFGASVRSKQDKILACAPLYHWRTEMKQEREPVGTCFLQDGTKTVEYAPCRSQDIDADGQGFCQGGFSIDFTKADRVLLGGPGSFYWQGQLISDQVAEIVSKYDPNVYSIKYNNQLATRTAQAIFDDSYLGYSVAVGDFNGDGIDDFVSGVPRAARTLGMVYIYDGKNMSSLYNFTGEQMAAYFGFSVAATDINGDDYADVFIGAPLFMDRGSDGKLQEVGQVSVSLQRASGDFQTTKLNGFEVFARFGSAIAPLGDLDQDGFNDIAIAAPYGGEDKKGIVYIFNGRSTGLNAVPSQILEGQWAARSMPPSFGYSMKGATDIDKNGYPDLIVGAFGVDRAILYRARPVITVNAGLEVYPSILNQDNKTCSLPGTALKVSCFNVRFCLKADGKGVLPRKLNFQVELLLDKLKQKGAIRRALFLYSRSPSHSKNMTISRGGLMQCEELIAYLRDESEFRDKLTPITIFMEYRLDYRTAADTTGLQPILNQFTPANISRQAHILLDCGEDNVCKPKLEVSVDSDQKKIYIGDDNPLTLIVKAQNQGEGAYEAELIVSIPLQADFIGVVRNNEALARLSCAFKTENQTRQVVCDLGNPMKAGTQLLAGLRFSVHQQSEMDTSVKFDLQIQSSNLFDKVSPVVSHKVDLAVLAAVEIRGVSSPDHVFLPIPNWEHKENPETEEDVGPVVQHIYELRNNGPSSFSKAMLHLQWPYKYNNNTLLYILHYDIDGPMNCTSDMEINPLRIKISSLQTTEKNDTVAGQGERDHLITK
Target sequence in this assay (P06756 891-1048 limits assumed): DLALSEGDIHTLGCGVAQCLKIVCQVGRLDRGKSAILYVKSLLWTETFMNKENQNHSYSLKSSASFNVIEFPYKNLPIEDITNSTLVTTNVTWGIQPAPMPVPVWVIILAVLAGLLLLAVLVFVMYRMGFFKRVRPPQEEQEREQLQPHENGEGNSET

[2] = target: Integrin alpha-IIb/beta-3 (Homo sapiens, UniProt P05106+P08514); assay: Binding affinity to GP2b3a receptor; type: protein-complex assay
[3] = Inhibition of smooth muscle cell migration; type: functional, Homo sapiens
[4] = target: T1, Integrin alpha-V/beta-3; assay: Antagonist activity at human integrin alpha-v-beta-3 receptor expressed in HEK293 cells; type: functional, cell-based
Procedure, shortened: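 HEK 293 cells transfected with human αvβ3 were used. Inhibition of the adhesion of purified human vitronectin to these cells gave the cellular αvβ3 affinity.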

[5] = target: Albumin (Homo sapiens, UniProt P02768); assay: Binding affinity to human serum albumin by equilibrium dialysis
[6] = test system: Liver microsomes; assay: Clearance in rat liver microsomes; type: ADME, Microsome

Chain of Albumin (P02768 whole entry): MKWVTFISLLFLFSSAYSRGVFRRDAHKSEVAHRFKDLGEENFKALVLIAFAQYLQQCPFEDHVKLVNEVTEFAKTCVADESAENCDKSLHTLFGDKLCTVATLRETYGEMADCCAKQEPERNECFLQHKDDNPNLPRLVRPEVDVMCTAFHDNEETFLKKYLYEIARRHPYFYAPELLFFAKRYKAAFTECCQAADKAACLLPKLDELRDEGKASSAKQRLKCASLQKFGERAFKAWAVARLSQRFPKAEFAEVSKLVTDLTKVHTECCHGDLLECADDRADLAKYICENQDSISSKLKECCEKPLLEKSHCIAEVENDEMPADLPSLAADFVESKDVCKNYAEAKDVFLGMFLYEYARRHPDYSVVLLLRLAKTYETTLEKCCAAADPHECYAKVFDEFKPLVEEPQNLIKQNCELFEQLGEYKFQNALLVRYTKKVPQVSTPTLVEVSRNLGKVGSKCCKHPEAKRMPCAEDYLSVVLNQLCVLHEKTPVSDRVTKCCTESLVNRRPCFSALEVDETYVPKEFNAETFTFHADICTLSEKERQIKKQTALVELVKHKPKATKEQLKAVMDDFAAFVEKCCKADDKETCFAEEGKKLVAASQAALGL
Chain of Integrin alpha-IIb/beta-3 (P05106 27-788 limits assumed): as the sequence (P05106 27-788 limits assumed) above
Chain of Integrin alpha-IIb/beta-3 (P08514 32-887 limits assumed): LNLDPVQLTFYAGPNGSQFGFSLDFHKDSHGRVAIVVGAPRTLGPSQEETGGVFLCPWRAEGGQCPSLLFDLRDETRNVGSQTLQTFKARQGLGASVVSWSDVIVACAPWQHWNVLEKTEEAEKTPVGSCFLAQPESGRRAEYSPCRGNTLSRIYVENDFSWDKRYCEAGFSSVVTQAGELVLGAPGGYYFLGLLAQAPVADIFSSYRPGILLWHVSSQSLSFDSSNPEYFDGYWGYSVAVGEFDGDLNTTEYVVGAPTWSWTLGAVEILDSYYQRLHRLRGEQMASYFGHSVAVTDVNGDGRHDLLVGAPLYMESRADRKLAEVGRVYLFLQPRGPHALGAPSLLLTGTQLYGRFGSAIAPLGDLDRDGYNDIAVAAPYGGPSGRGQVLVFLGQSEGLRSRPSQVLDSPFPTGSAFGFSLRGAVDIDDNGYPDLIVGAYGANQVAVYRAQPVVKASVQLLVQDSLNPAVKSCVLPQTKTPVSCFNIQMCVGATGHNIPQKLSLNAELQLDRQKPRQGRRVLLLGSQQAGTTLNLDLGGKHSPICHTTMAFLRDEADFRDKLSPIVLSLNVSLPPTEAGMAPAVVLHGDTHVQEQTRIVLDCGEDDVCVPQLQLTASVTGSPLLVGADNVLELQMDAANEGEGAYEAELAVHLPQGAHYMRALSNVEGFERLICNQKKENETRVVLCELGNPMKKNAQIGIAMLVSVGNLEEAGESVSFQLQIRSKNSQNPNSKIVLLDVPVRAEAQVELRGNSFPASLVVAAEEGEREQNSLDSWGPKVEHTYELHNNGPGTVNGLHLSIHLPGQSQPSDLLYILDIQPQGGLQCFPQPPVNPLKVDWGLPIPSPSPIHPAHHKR
Chain of Integrin alpha-IIb/beta-3 (P08514 891-1039 limits assumed): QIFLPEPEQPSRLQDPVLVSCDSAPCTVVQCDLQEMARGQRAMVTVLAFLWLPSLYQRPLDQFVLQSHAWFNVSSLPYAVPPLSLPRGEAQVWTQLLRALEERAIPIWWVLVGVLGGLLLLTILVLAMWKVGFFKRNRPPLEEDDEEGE

| Ki [1] [nM] | SMILES | other results |
| --- | --- | --- |
| 33 | Cc1cc(C)c(S(=O)(=O)N[C@@H](Cc2ccc(-c3cccc(NC(=O)c4ccc[nH]4)c3)cc2)C(=O)O)c(C)c1 |  |
| 0.1 | CC1(C)C2CC[C@]1(S(=O)(=O)N[C@@H](Cc1ccc(-c3cccc(Nc4c(NC5CC5)c(=O)c4=O)c3)cc1)C(=O)O)C(=O)C2 |  |
| 650 | Cc1cc(C)c(S(=O)(=O)N[C@@H](Cc2ccc(-c3cccc(NC(=O)c4ccco4)c3)cc2)C(=O)O)c(C)c1 |  |
|  | Cc1cc(C)c(S(=O)(=O)N[C@@H](Cc2ccc(-c3cccc(NC(=O)NC4CC4)c3)cc2)C(=O)O)c(C)c1 | Ki [2]: 128 nM; Activity [3]: 390 nM; Activity [4]: 85 nM; Kd [5]: 740 nM |
| 0.5 | Cc1cc(C)c(S(=O)(=O)N[C@@H](Cc2ccc(-c3cccc(Nc4c(NC5CC5)c(=O)c4=O)c3)cc2)C(=O)O)c(C)c1 | CL [6]: 65 mL/min/kg; Ki [2]: 47 nM; Activity [3]: 10 nM; Activity [4]: 13 nM; Kd [5]: 420 nM |
| 25 | Cc1cc(C)c(S(=O)(=O)N[C@@H](Cc2ccc(-c3cccc(Nc4c(NCc5ccccc5)c(=O)c4=O)c3)cc2)C(=O)O)c(C)c1 |  |
| 1.3 | Cc1cc(C)c(S(=O)(=O)N[C@@H](Cc2ccc(-c3cccc(NC4=NCCN4)c3)cc2)C(=O)O)c(C)c1 |  |
| 1 | Cc1cc(C)c(S(=O)(=O)N[C@@H](Cc2ccc(-c3cccc(NC(=O)c4ncc[nH]4)c3)cc2)C(=O)O)c(C)c1 |  |
| 10 | CS(=O)(=O)N[C@@H](Cc1ccc(-c2cccc(Nc3c(NC4CC4)c(=O)c3=O)c2)cc1)C(=O)O |  |
| > 2000 | Cc1cc(C)c(S(=O)(=O)N[C@@H](Cc2ccc(-c3cccc(NC(=O)c4ccccn4)c3)cc2)C(=O)O)c(C)c1 |  |
| 400 | Cc1cc(C)c(S(=O)(=O)N[C@@H](Cc2ccc(-c3cccc(NC(=O)c4cccnc4)c3)cc2)C(=O)O)c(C)c1 |  |
| 700 | Cc1cc(C)c(S(=O)(=O)N[C@@H](Cc2ccc(-c3cccc(NC(=O)c4ccncc4)c3)cc2)C(=O)O)c(C)c1 |  |
| 18 | Cc1cc(C)c(S(=O)(=O)N[C@@H](Cc2ccc(-c3cccc(Nc4n[s+]([O-])nc4NC4CC4)c3)cc2)C(=O)O)c(C)c1 (some centres not stated) |  |
| 11 | Cc1cc(C)c(S(=O)(=O)N[C@@H](Cc2ccc(-c3cccc(Nc4c(NCc5ccccn5)c(=O)c4=O)c3)cc2)C(=O)O)c(C)c1 |  |
